Experiments:
Format in all cases: functional, cell-based
BXPC-3 = experiment: Cytotoxicity against human BXPC3 cells after 4 days by MTT assay; conditions: BXPC-3, 96 h
Procedure, shortened: (§1)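 Panel of nine human cancer lines tested in parallel: BXPC-3 (pancreatic), NCI-446 (lung), MCF-7 (breast), HEPG-2 (liver), A549 (lung), A2780 (ovarian), Bel7402 (liver), HT-29 (colon), and KB (epidermoid carcinoma of nasopharynx). Cells were exposed for 4 days of incubation, viability was read by MTT, and values were expressed as the doses required for the response.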

[1] = Cytotoxicity against human NCI446 cells after 4 days by MTT assay; conditions: NCI446, 96 h; procedure, shortened: as §1
HepG2 = experiment: Cytotoxicity against human HepG2 cells after 4 days by MTT assay; conditions: HepG2, 96 h; procedure, shortened: as §1
A549 = experiment: Cytotoxicity against human A549 cells after 4 days by MTT assay; conditions: A549, 96 h; procedure, shortened: as §1
A2780 = experiment: Cytotoxicity against human A2780 cells after 4 days by MTT assay; conditions: A2780, 96 h; procedure, shortened: as §1
Bel-7402 = experiment: Cytotoxicity against human BEL-7402 cells after 4 days by MTT assay; conditions: Bel-7402, 96 h; procedure, shortened: as §1
HT-29 = experiment: Cytotoxicity against human HT29 cells after 4 days by MTT assay; conditions: HT-29, 96 h; procedure, shortened: as §1
KB = experiment: Cytotoxicity against human KB cells after 4 days by MTT assay; conditions: 96 h; procedure, shortened: as §1
MCF7 = experiment: Cytotoxicity against human MCF7 cells after 4 days by MTT assay; conditions: MCF7, 96 h; procedure, shortened: as §1

| Structure (SMILES) | IC50 (BXPC-3) [nM] | IC50 [1] [nM] | IC50 (HepG2) [nM] | IC50 (A549) [nM] | IC50 (A2780) [nM] | IC50 (Bel-7402) [nM] | IC50 (HT-29) [nM] | IC50 (KB) [nM] | IC50 (MCF7) [nM] |
| --- | --- | --- | --- | --- | --- | --- | --- | --- | --- |
| CCCN1COc2ccc3nc4c(cc3c2C1)Cn1c-4cc2c(c1=O)COC(=O)[C@]2(O)CC | 150 | 3900 | 10 | 110 | 90 | 1430 | 180 | 670 | – |
| CCN1COc2ccc3nc4c(cc3c2C1)Cn1c-4cc2c(c1=O)COC(=O)[C@]2(O)CC | 190 | 230 | 50 | 160 | 120 | 810 | 140 | 120 | 210 |
| CC[C@@]1(O)C(=O)OCc2c1cc1n(c2=O)Cc2cc3c4c(ccc3nc2-1)OCN(Cc1ccc(OC)cc1)C4 | 1240 | 56800 | 1470 | 30 | 17600 | 9580 | 1680 | 80 | – |
| CC[C@@]1(O)C(=O)OCc2c1cc1n(c2=O)Cc2cc3c4c(ccc3nc2-1)OCN(Cc1ccccc1)C4 | 210 | 6230 | 110 | 80 | 910 | 1580 | 100 | 40 | 1600 |
| CC[C@@]1(O)C(=O)OCc2c1cc1n(c2=O)Cc2cc3c4c(ccc3nc2-1)OCN(c1ccccc1C)C4 | 530 | 1140 | 180 | 1210 | 4260 | 6000 | 220 | 60 | – |
| CC[C@@]1(O)C(=O)OCc2c1cc1n(c2=O)Cc2cc3c4c(ccc3nc2-1)OCN(c1cccc(C)c1)C4 | 580 | 7030 | 930 | 420 | 850 | 5430 | 340 | 40 | – |
| CC[C@@]1(O)C(=O)OCc2c1cc1n(c2=O)Cc2cc3c4c(ccc3nc2-1)OCN(c1ccc(C)cc1)C4 | 2050 | 9390 | – | 570 | 2160 | 3860 | 530 | 340 | 1640 |
| CC[C@@]1(O)C(=O)OCc2c1cc1n(c2=O)Cc2cc3c4c(ccc3nc2-1)OCN(c1ccccc1OC)C4 | 3340 | – | 130 | 720 | 2990 | 2230 | 310 | 290 | 1400 |
| CC[C@@]1(O)C(=O)OCc2c1cc1n(c2=O)Cc2cc3c4c(ccc3nc2-1)OCN(c1ccc(F)cc1F)C4 | 1570 | – | 550 | 390 | 2070 | 4700 | 620 | 660 | 4480 |
| CC[C@@]1(O)C(=O)OCc2c1cc1n(c2=O)Cc2cc3c4c(ccc3nc2-1)OCN(c1ccccc1Cl)C4 | 890 | 19200 | – | 450 | 4100 | 15200 | 1050 | 330 | 2000 |
| CC[C@@]1(O)C(=O)OCc2c1cc1n(c2=O)Cc2cc3c4c(ccc3nc2-1)OCN(c1ccc(Cl)cc1)C4 | 510 | – | 170 | 310 | 820 | 16300 | 210 | 230 | 5000 |
| CC[C@@]1(O)C(=O)OCc2c1cc1n(c2=O)Cc2cc3c4c(ccc3nc2-1)OCN(c1ccc(F)c(F)c1F)C4 | 120 | – | – | 280 | 1070 | 13100 | 620 | 280 | 2590 |
| CC[C@@]1(O)C(=O)OCc2c1cc1n(c2=O)Cc2cc3c4c(ccc3nc2-1)OCN(c1ccc(F)c(Cl)c1)C4 | 920 | – | 180 | 560 | 3100 | 3060 | 1130 | 620 | 9510 |
| CC[C@@]1(O)C(=O)OCc2c1cc1n(c2=O)Cc2cc3c4c(ccc3nc2-1)OCN(Cc1ccc(F)cc1)C4 | 1730 | 43200 | 140 | 120 | 11600 | 5220 | 1190 | 60 | 650 |
| CC[C@@]1(O)C(=O)OCc2c1cc1n(c2=O)Cc2cc3c4c(ccc3nc2-1)OCN(C)C4 | 480 | 37300 | 640 | 410 | 530 | 1670 | 690 | 670 | 4520 |
| CCCCN1COc2ccc3nc4c(cc3c2C1)Cn1c-4cc2c(c1=O)COC(=O)[C@]2(O)CC | 970 | 10100 | 350 | 200 | 3190 | 4010 | 130 | 90 | 550 |
| CC[C@@]1(O)C(=O)OCc2c1cc1n(c2=O)Cc2cc3c4c(ccc3nc2-1)OCN(c1ccc(OC)cc1)C4 | 420 | 14400 | 120 | 270 | 1120 | 4990 | 310 | 230 | – |
| CC[C@@]1(O)C(=O)OCc2c1cc1n(c2=O)Cc2cc3c4c(ccc3nc2-1)OCN(c1ccccc1)C4 | 190 | – | 30 | 770 | 3430 | 7130 | 480 | 670 | 2750 |
| CC[C@@]1(O)C(=O)OCc2c1cc1n(c2=O)Cc2cc3ccccc3nc2-1 [CAMPTOTHECIN] | 240 | 3280 | 130 | 10 | 200 | 170 | 90 | 3 | 200 |
| CC[C@@]1(O)C(=O)OCc2c1cc1n(c2=O)Cc2cc3c(CN(C)C)c(O)ccc3nc2-1 [TOPOTECAN] | 620 | 10100 | – | 220 | 3350 | 3130 | 880 | 220 | 1200 |

Reference: ChEMBL document CHEMBL1158155, “Novel hexacyclic camptothecin derivatives. Part 1: synthesis and cytotoxicity of camptothecins with an A-ring fused 1,3-oxazine ring” (Bioorg Med Chem Lett, 2008)
